ChEMBL document CHEMBL3259739, “Synthesis and structure-activity relationship of trisubstituted thiazoles as Cdc7 kinase inhibitors” (Eur J Med Chem, 2014)

What was measured:
[1] = target: T1, Protein kinase C epsilon type (Homo sapiens) (UniProt Q02156); assay: Inhibition of PRKCE (unknown origin) at 1 uM relative to control; conditions: values are per cent of control
T1 sequence (whole entry): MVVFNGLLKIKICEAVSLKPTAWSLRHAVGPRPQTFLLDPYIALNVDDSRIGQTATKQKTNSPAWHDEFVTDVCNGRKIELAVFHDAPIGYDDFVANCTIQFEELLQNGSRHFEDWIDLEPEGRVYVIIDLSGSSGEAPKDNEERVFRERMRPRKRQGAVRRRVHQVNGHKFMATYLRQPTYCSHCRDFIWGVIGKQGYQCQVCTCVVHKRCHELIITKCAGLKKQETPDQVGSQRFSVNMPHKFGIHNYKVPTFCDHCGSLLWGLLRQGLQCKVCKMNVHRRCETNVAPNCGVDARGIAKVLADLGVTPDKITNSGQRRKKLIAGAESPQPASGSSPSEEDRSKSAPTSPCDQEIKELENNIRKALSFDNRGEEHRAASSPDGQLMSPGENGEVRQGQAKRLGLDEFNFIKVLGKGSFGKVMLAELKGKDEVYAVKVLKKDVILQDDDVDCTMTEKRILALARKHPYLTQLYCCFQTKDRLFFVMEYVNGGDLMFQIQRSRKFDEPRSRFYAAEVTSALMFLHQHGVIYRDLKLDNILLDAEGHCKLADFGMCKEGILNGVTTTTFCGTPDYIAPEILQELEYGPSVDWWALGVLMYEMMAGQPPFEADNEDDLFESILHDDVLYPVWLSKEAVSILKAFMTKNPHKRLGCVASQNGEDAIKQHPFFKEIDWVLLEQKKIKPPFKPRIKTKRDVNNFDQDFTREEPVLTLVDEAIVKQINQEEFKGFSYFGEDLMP
Outline: (§1)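 KinomeSCAN competitive binding panel of 100 kinases; compounds tested at 1 µM in duplicate; read-out is percent […] control.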

[2] = target: Interferon-induced, double-stranded RNA-activated protein kinase (Homo sapiens) (UniProt P19525); assay: Inhibition of PRKR (unknown origin) at 1 uM relative to control; conditions: values are per cent of control; outline: as §1
Sequence of Interferon-induced, double-stranded RNA-activated protein kinase (Homo sapiens) (P19525 whole entry): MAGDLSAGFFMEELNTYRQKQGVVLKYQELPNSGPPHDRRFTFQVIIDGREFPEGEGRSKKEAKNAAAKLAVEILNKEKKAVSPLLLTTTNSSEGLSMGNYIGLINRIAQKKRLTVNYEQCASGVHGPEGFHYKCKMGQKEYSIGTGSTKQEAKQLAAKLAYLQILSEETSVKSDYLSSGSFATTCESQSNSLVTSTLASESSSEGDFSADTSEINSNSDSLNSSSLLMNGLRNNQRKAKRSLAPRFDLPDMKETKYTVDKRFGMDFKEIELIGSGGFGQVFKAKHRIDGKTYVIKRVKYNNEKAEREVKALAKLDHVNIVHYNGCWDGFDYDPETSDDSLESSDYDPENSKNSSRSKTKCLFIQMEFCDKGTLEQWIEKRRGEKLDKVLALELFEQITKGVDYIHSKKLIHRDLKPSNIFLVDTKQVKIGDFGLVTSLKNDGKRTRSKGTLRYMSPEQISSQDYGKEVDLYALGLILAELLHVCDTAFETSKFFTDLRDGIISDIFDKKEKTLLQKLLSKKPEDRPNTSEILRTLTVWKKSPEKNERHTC

[3] = target: Proto-oncogene tyrosine-protein kinase Src (Homo sapiens) (UniProt P12931); assay: Inhibition of SRC (unknown origin) at 1 uM relative to control; conditions: values are per cent of control; outline: as §1
Sequence of Proto-oncogene tyrosine-protein kinase Src (Homo sapiens) (P12931 2-536 limits assumed): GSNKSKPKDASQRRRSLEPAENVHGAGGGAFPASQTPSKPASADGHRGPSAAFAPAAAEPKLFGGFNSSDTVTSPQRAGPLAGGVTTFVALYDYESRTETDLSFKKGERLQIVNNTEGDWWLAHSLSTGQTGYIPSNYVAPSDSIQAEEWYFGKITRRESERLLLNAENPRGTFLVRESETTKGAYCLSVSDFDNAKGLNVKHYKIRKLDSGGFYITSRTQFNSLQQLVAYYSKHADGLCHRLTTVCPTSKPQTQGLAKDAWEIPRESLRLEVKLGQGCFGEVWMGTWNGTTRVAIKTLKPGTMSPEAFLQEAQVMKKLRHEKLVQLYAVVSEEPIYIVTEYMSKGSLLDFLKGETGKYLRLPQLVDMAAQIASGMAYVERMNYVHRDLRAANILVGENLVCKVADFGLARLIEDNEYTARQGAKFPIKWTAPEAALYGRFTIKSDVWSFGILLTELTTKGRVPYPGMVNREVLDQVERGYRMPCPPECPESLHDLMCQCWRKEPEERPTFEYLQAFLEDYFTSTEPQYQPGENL

[4] = target: Tyrosine-protein kinase Lck (Homo sapiens) (UniProt P06239); assay: Inhibition of LCK (unknown origin) at 1 uM relative to control; values are per cent of control
[5] = target: Tyrosine-protein kinase Lyn (Homo sapiens) (UniProt P07948); assay: Inhibition of LYN (unknown origin) at 1 uM relative to control; values are per cent of control
Sequence of Tyrosine-protein kinase Lyn (Homo sapiens) (P07948 2-512 limits assumed): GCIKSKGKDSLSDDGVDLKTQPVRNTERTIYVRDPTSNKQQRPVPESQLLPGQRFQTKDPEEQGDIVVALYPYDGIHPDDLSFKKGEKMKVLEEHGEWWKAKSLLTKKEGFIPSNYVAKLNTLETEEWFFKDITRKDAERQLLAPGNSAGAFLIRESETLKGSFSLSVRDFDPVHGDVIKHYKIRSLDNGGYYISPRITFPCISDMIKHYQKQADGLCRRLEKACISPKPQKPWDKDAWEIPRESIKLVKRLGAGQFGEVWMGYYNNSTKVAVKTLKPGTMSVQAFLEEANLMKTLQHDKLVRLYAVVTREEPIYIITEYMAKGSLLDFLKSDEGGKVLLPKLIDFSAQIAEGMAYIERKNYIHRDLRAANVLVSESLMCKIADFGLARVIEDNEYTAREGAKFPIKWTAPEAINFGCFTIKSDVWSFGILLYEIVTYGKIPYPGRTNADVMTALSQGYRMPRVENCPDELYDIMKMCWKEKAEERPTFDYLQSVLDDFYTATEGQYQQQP

[6] = target: Hepatocyte growth factor receptor (Homo sapiens) (UniProt P08581); assay: Inhibition of MET (unknown origin) at 1 uM relative to control; values are per cent of control
Sequence of Hepatocyte growth factor receptor (Homo sapiens) (P08581 whole entry): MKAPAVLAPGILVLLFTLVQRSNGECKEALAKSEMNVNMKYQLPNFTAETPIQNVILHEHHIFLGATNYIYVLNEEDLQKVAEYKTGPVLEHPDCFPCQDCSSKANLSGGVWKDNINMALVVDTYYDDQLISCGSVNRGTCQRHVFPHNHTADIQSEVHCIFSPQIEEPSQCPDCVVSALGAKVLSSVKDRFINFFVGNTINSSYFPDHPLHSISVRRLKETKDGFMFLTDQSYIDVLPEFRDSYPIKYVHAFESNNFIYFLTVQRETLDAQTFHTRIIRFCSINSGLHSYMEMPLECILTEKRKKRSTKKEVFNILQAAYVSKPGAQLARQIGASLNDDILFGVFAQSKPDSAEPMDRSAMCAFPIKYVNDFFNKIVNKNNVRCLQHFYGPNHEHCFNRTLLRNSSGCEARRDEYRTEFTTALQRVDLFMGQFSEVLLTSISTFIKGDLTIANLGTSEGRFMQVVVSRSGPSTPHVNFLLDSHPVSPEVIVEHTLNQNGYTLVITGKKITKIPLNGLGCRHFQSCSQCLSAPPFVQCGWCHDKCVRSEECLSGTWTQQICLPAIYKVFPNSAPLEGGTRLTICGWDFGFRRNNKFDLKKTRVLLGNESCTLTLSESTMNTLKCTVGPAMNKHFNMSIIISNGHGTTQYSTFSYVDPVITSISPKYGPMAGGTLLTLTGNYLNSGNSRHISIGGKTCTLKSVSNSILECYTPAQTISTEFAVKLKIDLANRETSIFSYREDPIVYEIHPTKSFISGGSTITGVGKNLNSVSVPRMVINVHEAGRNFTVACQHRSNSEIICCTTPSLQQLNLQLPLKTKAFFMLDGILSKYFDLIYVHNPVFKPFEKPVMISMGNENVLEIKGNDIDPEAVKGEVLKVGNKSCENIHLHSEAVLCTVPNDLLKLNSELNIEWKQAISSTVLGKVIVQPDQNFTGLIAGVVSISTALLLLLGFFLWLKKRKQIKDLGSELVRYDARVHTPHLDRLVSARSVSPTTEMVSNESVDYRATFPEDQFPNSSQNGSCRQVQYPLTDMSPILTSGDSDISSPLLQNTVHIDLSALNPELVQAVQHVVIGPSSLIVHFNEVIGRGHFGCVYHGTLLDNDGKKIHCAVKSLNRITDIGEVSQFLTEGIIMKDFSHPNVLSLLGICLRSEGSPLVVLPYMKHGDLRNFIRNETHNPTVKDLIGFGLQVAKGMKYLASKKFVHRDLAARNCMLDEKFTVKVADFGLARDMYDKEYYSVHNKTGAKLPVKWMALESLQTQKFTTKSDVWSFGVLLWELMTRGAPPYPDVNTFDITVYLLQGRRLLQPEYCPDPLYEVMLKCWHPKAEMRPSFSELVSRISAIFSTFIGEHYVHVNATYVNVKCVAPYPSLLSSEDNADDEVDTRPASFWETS

[7] = target: RAC-alpha serine/threonine-protein kinase (Homo sapiens) (UniProt P31749); assay: Inhibition of AKT1 (unknown origin) at 1 uM relative to control; values are per cent of control
[8] = target: Dual specificity protein kinase CLK2 (Homo sapiens) (UniProt P49760); assay: Inhibition of CLK2 (unknown origin) at 1 uM relative to control; values are per cent of control
Sequence of Dual specificity protein kinase CLK2 (Homo sapiens) (P49760 whole entry, looked up): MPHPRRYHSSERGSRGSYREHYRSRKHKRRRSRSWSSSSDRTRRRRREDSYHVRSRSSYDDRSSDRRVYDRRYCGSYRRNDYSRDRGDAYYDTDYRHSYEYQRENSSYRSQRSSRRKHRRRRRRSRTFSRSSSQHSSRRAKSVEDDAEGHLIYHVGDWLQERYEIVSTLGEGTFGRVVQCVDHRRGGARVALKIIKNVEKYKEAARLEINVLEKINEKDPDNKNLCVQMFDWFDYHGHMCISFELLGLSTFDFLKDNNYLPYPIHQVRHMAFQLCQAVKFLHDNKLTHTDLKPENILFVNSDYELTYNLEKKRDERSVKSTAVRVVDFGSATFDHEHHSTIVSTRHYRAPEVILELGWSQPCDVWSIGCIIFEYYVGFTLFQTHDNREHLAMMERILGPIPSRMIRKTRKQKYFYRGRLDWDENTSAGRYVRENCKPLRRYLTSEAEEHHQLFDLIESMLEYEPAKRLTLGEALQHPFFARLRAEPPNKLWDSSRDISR

[9] = target: Mitogen-activated protein kinase 1 (Homo sapiens) (UniProt P28482); assay: Inhibition of ERK2 (unknown origin) at 1 uM relative to control; values are per cent of control
Sequence of Mitogen-activated protein kinase 1 (Homo sapiens) (P28482 whole entry): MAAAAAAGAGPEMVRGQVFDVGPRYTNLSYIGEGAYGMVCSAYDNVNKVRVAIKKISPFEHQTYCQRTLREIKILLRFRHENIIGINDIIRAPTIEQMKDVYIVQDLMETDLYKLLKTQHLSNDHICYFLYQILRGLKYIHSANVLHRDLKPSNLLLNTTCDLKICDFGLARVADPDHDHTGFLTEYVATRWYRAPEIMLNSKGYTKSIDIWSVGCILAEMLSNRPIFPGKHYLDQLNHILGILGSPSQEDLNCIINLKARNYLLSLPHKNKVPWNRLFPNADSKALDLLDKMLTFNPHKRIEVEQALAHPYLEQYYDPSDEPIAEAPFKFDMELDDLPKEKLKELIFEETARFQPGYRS

[10] = target: T2, Ephrin type-B receptor 3 (Homo sapiens) (UniProt P54753); assay: Inhibition of EPHB3 (unknown origin) at 1 uM relative to control; values are per cent of control
T2 sequence (whole entry): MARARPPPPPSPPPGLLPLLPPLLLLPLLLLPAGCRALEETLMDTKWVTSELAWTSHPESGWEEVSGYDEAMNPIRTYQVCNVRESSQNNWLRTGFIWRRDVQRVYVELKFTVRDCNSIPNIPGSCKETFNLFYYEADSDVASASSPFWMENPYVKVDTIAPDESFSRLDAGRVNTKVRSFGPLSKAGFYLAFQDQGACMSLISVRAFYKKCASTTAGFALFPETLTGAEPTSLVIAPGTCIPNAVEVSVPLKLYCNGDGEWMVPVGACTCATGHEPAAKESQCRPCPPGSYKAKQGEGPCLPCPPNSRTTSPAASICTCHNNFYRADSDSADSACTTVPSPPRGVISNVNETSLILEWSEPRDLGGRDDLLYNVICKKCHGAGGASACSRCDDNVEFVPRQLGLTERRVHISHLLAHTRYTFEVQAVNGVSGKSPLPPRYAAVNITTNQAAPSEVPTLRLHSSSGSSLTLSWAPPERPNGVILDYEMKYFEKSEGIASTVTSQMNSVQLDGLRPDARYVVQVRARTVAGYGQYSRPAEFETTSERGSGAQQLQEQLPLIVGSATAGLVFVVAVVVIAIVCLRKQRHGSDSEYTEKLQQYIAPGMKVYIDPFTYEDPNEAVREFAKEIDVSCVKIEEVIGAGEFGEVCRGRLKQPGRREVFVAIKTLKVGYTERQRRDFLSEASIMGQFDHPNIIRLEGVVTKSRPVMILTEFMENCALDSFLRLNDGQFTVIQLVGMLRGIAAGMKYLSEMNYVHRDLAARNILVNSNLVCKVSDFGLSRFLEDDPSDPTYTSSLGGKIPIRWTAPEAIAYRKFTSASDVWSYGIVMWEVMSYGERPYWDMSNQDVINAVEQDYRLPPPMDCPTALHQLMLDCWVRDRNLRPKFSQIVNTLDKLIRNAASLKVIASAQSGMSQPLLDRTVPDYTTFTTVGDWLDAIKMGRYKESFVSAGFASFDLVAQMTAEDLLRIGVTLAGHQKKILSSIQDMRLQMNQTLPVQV

[11] = target: MAP kinase-interacting serine/threonine-protein kinase 1 (Homo sapiens) (UniProt Q9BUB5); assay: Inhibition of MKNK1 (unknown origin) at 1 uM relative to control; values are per cent of control
Sequence of MAP kinase-interacting serine/threonine-protein kinase 1 (Homo sapiens) (Q9BUB5 whole entry, looked up, canonical isoform): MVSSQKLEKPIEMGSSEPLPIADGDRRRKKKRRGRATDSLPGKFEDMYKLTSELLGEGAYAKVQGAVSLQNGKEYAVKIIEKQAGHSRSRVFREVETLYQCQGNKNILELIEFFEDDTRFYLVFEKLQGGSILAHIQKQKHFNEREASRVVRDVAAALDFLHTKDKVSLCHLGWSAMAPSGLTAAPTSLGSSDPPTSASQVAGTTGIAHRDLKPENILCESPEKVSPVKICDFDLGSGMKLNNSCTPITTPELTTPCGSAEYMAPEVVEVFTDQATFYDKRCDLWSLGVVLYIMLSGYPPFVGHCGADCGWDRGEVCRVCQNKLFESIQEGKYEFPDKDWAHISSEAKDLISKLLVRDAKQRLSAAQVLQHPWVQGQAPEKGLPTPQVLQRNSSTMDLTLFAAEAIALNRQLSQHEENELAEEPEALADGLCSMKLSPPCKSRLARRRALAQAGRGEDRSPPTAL

[12] = target: Casein kinase I isoform delta (Homo sapiens, UniProt P48730); assay: Inhibition of CSNK1D (unknown origin) at 1 uM relative to control; values are per cent of control
Sequence of Casein kinase I isoform delta (P48730 whole entry, looked up, canonical isoform): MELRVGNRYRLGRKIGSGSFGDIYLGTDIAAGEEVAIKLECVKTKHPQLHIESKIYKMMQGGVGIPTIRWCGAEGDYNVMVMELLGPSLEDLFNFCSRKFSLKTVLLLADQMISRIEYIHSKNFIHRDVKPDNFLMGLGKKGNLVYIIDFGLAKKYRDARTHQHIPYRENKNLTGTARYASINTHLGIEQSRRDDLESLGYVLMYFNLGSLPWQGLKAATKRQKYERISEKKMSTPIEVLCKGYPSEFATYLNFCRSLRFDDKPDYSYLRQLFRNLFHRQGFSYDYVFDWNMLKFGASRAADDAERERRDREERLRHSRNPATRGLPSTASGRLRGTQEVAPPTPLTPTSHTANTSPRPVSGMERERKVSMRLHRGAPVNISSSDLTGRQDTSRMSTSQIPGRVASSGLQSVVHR

[13] = target: Dual specificity tyrosine-phosphorylation-regulated kinase 1A (Homo sapiens) (UniProt Q13627); assay: Inhibition of DYRK1A (unknown origin) at 1 uM relative to control; values are per cent of control

residual binding, % of control [1] [%] | residual binding, % of control [2] [%] | residual binding, % of control [3] [%] | residual activity [4] [%] | residual activity [5] [%] | residual activity [6] [%] | residual activity [7] [%] | residual activity [8] [%] | residual activity [9] [%] | residual activity [10] [%] | residual activity [11] [%] | residual activity [12] [%] | residual activity [13] [%] | SMILES
100 | 92 | 81 | 76 | 80 | 81 | 75 | 86 | 93 | 71 | 100 | 90 | 100 | CCOC(=O)c1sc(-c2ccncc2)nc1O
100 | 92 | 100 | 74 | 88 | 86 | 66 | 10 | 82 | 97 | 55 | 0.6 | 0.2 | COc1ccc(-c2nc(-c3ccnc(N)n3)sc2C(N)=O)c(Cl)c1

SMILES | residual binding, % of control [1] [%] | residual binding, % of control [2] [%] | residual binding, % of control [3] [%] | residual activity [4] [%] | residual activity [5] [%] | residual activity [6] [%] | residual activity [7] [%] | residual activity [8] [%] | residual activity [9] [%] | residual activity [10] [%] | residual activity [11] [%] | residual activity [12] [%] | residual activity [13] [%]
NC(=O)c1sc(-c2ccnc(N)n2)nc1-c1ccc(Cl)cc1Cl | 73 | 68 | 100 | 100 | 81 | 88 | 80 | 7.9 | 79 | 86 | 84 | 0.7 | 0.1
